The values below come from ChEMBL document CHEMBL4371102, “Tricholopardins A and B, Anti-inflammatory Terpenoids from the Fruiting Bodies of Tricholoma pardinum” (J Nat Prod, 2019).

Series [1] relates to RAW264.7. Kind of series: Anti-inflammatory activity against mouse RAW264.7 cells assessed as inhibition of LPS-stimulated NO production after 18 hrs by Griess reagent based assay. The series is classed as functional, cell-based. The settings on record: RAW264.7, 18 h. A digest of the protocol:
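RAW264.7 cells were seeded at 2 × 10^5 cells/well in RPMI 1640 with 10% FBS (37 °C, 5% CO2) and preincubated 24 h. They were then exposed 18 h to serial dilutions up to 25 μM (DMSO stock diluted in medium) with LPS 1 μg/mL. Supernatant was mixed 1:1 with Griess reagent for 5 min, and absorbance was read at 570 nm, in triplicate. MG-132 served as positive control.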
A general note: Nitrite, measured by Griess reagent, commonly stands in for NO production.

The subject of series [2] is THP-1. As to the kind of experiment: Anti-inflammatory activity against human THP1 cells assessed as inhibition of LPS-stimulated TNFalpha production at 20 uM preincubated for 30 mins followed by LPS addition and measured after 24 hrs by ELISA relative to control. It counts as functional. The method, boiled down: (§1)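 Cells kept at 37 °C in 5% CO2 with 10% heat-inactivated FBS and 1% penicillin: RAW264.7 in DMEM, THP-1 in RPMI 1640. Cells were pretreated 30 min with compound (2.5–20 μM, from DMSO solution) or dexamethasone (5 μM, positive control), then stimulated with LPS 1 μg/mL for 24 h. Supernatant TNF-α, IL-1β and PGE2 were measured by ELISA. Mean ± SD, n = 3; one-way ANOVA with Dunnett's T3 and two-tailed t test.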
(In an ELISA, binding on a coated surface is turned into a signal by an enzyme label.)

The subject of series [3] is RAW264.7. As to the kind of experiment: Anti-inflammatory activity against mouse RAW264.7 cells assessed as inhibition of LPS-stimulated PGE2 production at 20 uM preincubated for 30 mins followed by LPS addition and measured after 24 hrs by ELISA relative to control. The series is classed as functional. A digest of the protocol: as §1
The subject of series [4] is THP-1. As to the kind of experiment: Anti-inflammatory activity against human THP1 cells assessed as inhibition of LPS-stimulated IL-1beta production at 20 uM preincubated for 30 mins followed by LPS addition and measured after 24 hrs by ELISA relative to control. It counts as functional. A digest of the protocol: as §1
For series [5], the system named is THP-1. As to the kind of experiment: Anti-inflammatory activity against human THP1 cells assessed as inhibition of LPS-stimulated PGE2 production preincubated for 30 mins followed by LPS addition and measured after 24 hrs by ELISA. The series is classed as functional, cell-based. A digest of the protocol:
as §1

In series [6] the test system is RAW264.7. As to the kind of experiment: Anti-inflammatory activity against mouse RAW264.7 cells assessed as inhibition of LPS-stimulated TNFalpha production preincubated for 30 mins followed by LPS addition and measured after 24 hrs by ELISA. It counts as functional, cell-based. The method, boiled down:
as §1

The test system of series [7] is RAW264.7. Kind of series: Anti-inflammatory activity against mouse RAW264.7 cells assessed as inhibition of LPS-stimulated TNFalpha production at 20 uM preincubated for 30 mins followed by LPS addition and measured after 24 hrs by ELISA relative to control. It counts as functional. A digest of the protocol: as §1
Series [8] relates to THP-1. As to the kind of experiment: Anti-inflammatory activity against human THP1 cells assessed as inhibition of LPS-stimulated IL-1beta production preincubated for 30 mins followed by LPS addition and measured after 24 hrs by ELISA. It counts as functional, cell-based. The method, boiled down: as §1
For series [9], the system named is RAW264.7. As to the kind of experiment: Anti-inflammatory activity against mouse RAW264.7 cells assessed as inhibition of LPS-stimulated IL-1beta production at 20 uM preincubated for 30 mins followed by LPS addition and measured after 24 hrs by ELISA relative to control. The series is classed as functional. The method, boiled down:
as §1

Series [10] is described as follows: Cytotoxicity against mouse RAW264.7 cells assessed as cell viability up to 20 uM by MTS assay relative to control. The settings on record: read-out: Activity. It counts as cell-based. The method, boiled down:
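RAW264.7 macrophages were grown in DMEM with 10% heat-inactivated FBS and 1% penicillin (37 °C, 5% CO2), detached with trypsin-EDTA and seeded in 96-well plates. At 80% confluence they were treated with compound at 2.5–20 μM (dissolved in DMSO). Viability was read by MTS following the kit instructions.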
In general terms: Tetrazolium assays rely on reduction of a dye to a coloured formazan, in cell work by metabolically active cells.

Series [11] deals with RAW264.7. As to the kind of experiment: Anti-inflammatory activity against mouse RAW264.7 cells assessed as inhibition of LPS-stimulated IL-1beta production preincubated for 30 mins followed by LPS addition and measured after 24 hrs by ELISA. The series is classed as functional, cell-based. A digest of the protocol:
as §1

Series [12] deals with THP-1. Kind of series: Anti-inflammatory activity against human THP1 cells assessed as inhibition of LPS-stimulated TNFalpha production preincubated for 30 mins followed by LPS addition and measured after 24 hrs by ELISA. It counts as functional, cell-based. A digest of the protocol:
as §1

Series [13] relates to RAW264.7. As to the kind of experiment: Anti-inflammatory activity against mouse RAW264.7 cells assessed as inhibition of LPS-stimulated PGE2 production preincubated for 30 mins followed by LPS addition and measured after 24 hrs by ELISA. It counts as functional, cell-based. The method, boiled down: as §1

Peptide text beside a SMILES is read from it. * marks the point of attachment. Cbz = O=C(OCc1ccccc1)*

The IC50 is the point on the concentration scale where inhibition reaches its midpoint. In the case of `C=C1CC[C@@H](CCO)C(C)(C)[C@H]1C/C=C1/C(=O)OC[C@@H]1O`, the IC50 in series [1] came to 16200 nM.

By inhibition is commonly meant how much of the control response was suppressed. As for `CC1=C(C=O)C(C)(C)[C@H](CC[C@H]2CC[C@]3(OC2)O[C@@]2(O)CC[C@]3(C)OC2(C)C)CC1`, the inhibition at 20 µM in [2] turned out to be 99.9%; in [3], 92.5%; in series [4] it was 99.3%; in [7], 70.9%; in [9], 94.3%. In addition, the inhibition result in series [5], in series [6], in series [8], in [11], in series [12] and in series [13] was “Dose-dependent effect” in each case. In addition, in [1], the 50% inhibitory concentration (IC50) was 80 nM. For the same compound, the viability in series [10] was determined as 60%.

As for `CC(C)C[C@@H](C=O)NC(=O)[C@H](CC(C)C)NC(=O)[C@H](CC(C)C)NC(=O)OCc1ccccc1` [MG-132] (Cbz-Leu-Leu-Leu-aldehyde), in series [1], the IC50 amounted to 160 nM.
